Reference: ChEMBL document CHEMBL4513216, “Probing the Open Global Health Chemical Diversity Library for Multistage-Active Starting Points for Next-Generation Antimalarials” (ACS Infect Dis, 2020)

Assay: Toxicity liver stage against HepG2, at 10uM
Format: cell-based
Design: test concentration 10 uM, cell line HepG2-A16-CD81EGFP
Conditions: human, HepG2-A16-CD81EGFP cells; read-out: INHIBITION
Method in brief: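 Uninfected HepG2-A16-CD81EGFP cells, 3 × 10^3 per well, 1536-well, plated on prespotted compound at 10 μM final, parasite-free screening media added to match infected plates; puromycin 10 μM positive, DMSO 0.5% negative; run in parallel with 48 h PbLuc assay at 37 °C, 5% CO2; viability by CellTiter-Glo luminescence, normalized to controls.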

| SMILES | cytotoxicity at 10 µM [%] |
| --- | --- |
| N#Cc1ncn(CCS(=O)(=O)c2ccc(Br)cc2)n1 | -17.2 |
| CC(C)(CNc1ccc(S(=O)(=O)C(F)F)cc1)N1CCOCC1 | 26.7 |
| c1ccc(OCC2CC3(CCN(CC4CCOCC4)CC3)CO2)nc1 (centres undefined) | -1.37 |
| O=C1CC[C@H]2[C@H](CCN2C(=O)N2CCCC2)N1Cc1ccncc1 | -2.04 |
| Cc1ccc(N2N=C(C(N)=O)S(=O)(=O)c3cccnc32)cc1 | 4.28 |
| O=C(CCc1ccccc1)N1CCn2cc(CN3CCCC3)nc2C1 | -1.66 |
| Cn1ccnc1C(=O)N1CCOC(Cc2ccccc2Cl)C1 (centres undefined) | -12.2 |
| CCC(CC)C(=O)N1CCC(c2nn(CCN)c3nccnc23)C1 (centres undefined) | -25.5 |
| Cc1ccc2c(c1)C(=O)NCC1(CCN(C(=O)c3sccc3C)CC1)O2 | -11.7 |
| CC(C)N1CCC(Cc2cncc(-c3cc(F)ccc3C(=O)O)n2)CC1 | -8.36 |
| Cc1cncc(C2CCN(Cc3cccn3C)CC2)n1 | -6.94 |
| O=C1CCCN1CCCC(=O)N1CCCC(Cc2cccnc2)C1 (centres undefined) | -4.5 |
| CC(C)c1nccn1-c1cncc(C2CCCN(C3CCCC3)C2)n1 (centres undefined) | -6.63 |
| Cc1ccc(C(=O)N2CCC3(CC(N(C)c4ccncn4)C3)C2)cn1 (centres undefined) | -6.11 |
| Cc1nc(-c2ccc(C(=O)O)cc2)cc(C2CCCN(C(C)C)C2)n1 (centres undefined) | -10.2 |
| CC(C)(C)C(=O)N1CCCC1c1nc(O)cc(-c2ccccn2)n1 (centres undefined) | -1.26 |
| Cc1ccc(C)c(CC(=O)NC2CCS(=O)(=O)CC2)c1 | -9.56 |
| CNS(=O)(=O)Cc1cccc(CNCc2ccsc2)c1 | 11.7 |
| O=C(NCC(O)c1cccs1)c1sccc1OC(F)F (centres undefined) | -2.45 |
| Cc1noc(NCc2cn(C)nc2-c2cccnc2)n1 | 6.87 |
| CCCNC(=O)C(C)NC(=O)Nc1ccccc1SC(F)F (centres undefined) | 5.09 |
| Cc1cc(C(=O)NCC2CCC3(CC2)OCCO3)[nH]n1 | -10.7 |

| SMILES | cytotoxicity at 10 µM [%] |
| --- | --- |
| CN(Cc1ccccc1)C(=O)CCS(=O)(=O)c1ccc2c(c1)OCCO2 | -7.08 |
| O=C1CCC(=O)N1CCOc1nc(-c2ccccc2Cl)no1 | 6.97 |
| CN(C)S(=O)(=O)c1cccc(CNc2cc(CO)ccc2Cl)c1 | 5.36 |
| Cc1ccc(C(=O)O)cc1S(=O)(=O)N(CC(C)O)c1ccccc1 (centres undefined) | 9.83 |
| CC(C)Nc1ncccc1C(=O)NCc1cnc(N(C)C)n1C | -10.1 |
| CNC(=O)COc1cccc(CNC(=O)c2c(C)noc2C)c1 | -4.93 |
| CNC(=O)C1CCCN(C(=O)OC)C1 (centres undefined) | -6.06 |
| Cc1cc(CNC(C)Cn2cncn2)ccc1Br (centres undefined) | 2.33 |
| CC(=O)N1CCC(C(=O)NC2CCc3nccn3C2)CC1 (centres undefined) | -13.4 |
| Cc1cc(NCc2ccc(S(N)(=O)=O)cc2)nc(C)n1 | -2.08 |
| Cc1cc(C(C)(O)CNC(=O)OC(C)(C)C)c(C)o1 (centres undefined) | 10.5 |
| COc1ccnc(N2CCCN(C(=O)CCc3cnn(C)c3)CC2)n1 | 17.7 |
| Cc1ncc(CNCC(=O)NCC(F)(F)F)n1-c1ccccc1 | 5.57 |
| CCN1CC2(CC1=O)CN(C(C)=O)CCN(C(=O)NC)C2 (centres undefined) | -3.62 |
| O=C1C[C@H]2[C@H](CCN2C(=O)c2ccno2)N1CC1CC1 | 2.77 |
| COCC1CN(S(=O)(=O)c2cccc(F)c2)Cc2nccn2C1 (centres undefined) | -103 |
| O=C(NCc1ccccn1)[C@@]12CCO[C@@H]1CCN(c1ncccn1)C2 | -98.4 |
| O=C(NC1CCc2c(ccc(=O)n2CC2CC2)C1)c1cscn1 (centres undefined) | -104 |
| CCS(=O)(=O)N1CCC2(CCN(C(=O)c3cccs3)CC2)CC1 | -99.9 |
| Cn1cc(C2COC3(CCN(C(=O)c4ccn(C)n4)CC3)C2)cn1 (centres undefined) | -66.5 |
| CN(C)C(=O)NC1COC2(CCN(Cc3ccc(N(C)C)cc3)CC2)C1 (centres undefined) | -77 |
| O=C(NCCN1CCOCC1)C1=NOC2(CCN(Cc3nccs3)C2)C1 (centres undefined) | -79.3 |

| SMILES | cytotoxicity at 10 µM [%] |
| --- | --- |
| CN(Cc1ccco1)[C@@H]1CN(Cc2ccoc2)C[C@@H]2CCCO[C@@H]21 | -1.6 |
| COCC(=O)NCc1cc(=O)n2c(n1)CN(Cc1ccsc1)CCC2 | 0.281 |
| Cc1noc([C@H]2C[C@@H]3CCN(C(=O)C4CCOCC4)C[C@H]3O2)n1 | 7.62 |
| O=C(C1CCOC1)N1CCc2ncc(CNc3ccccn3)n2CC1 (centres undefined) | 0.0499 |
| OCCNc1nccc(-c2c[nH]nc2-c2ccncc2)n1 | -9.52 |
| c1ccc(-c2nc(CCNc3nnc(C4CCC4)o3)no2)cc1 | -3.37 |
| CCC(CO)N(Cc1cccs1)C(=O)Cc1ccncc1 (centres undefined) | -9.67 |
| CN(Cc1n[nH]c2c1CCCC2)c1cc(N2CCOCC2)nc(N)n1 | -7.7 |
| Cc1ccnn1CCC(=O)N(Cc1ccsc1)CC(C)C | -57.4 |
| O=C(NCc1nc(C2CCCCC2)no1)C1CC(=O)N(C2CC2)C1 (centres undefined) | 1.5 |
| O=C(Nc1ccc(-c2ccccc2)cc1)N1C[C@@H]2CNC[C@]2(C(=O)O)C1 | -44.7 |
| CN(C)CCN(C)c1ccc(-c2nc(COc3ccccc3)no2)cn1 | 4.35 |
| CCC[C@@H]1CN(Cc2nnc(-c3cccc(F)c3)o2)C[C@H]1NC(C)=O | 0.833 |
| Cc1ccc(OC2(C(=O)NC(C)c3csc(C)n3)CCNCC2)cc1 (centres undefined) | -0.432 |
| CC(C)SCC(=O)NCc1cc2n(n1)CCCN(C1CCCCC1)C2 | 2.37 |
| CSc1ccc(C(C(=O)O)N2CCOCC2)cc1 (centres undefined) | 0.324 |
| CC[C@@H](CO)NC(=O)c1coc(COc2ccc3sc(C)nc3c2)n1 | 4.67 |
| Cc1cccc(C)c1NC(=O)c1cccc(CN2CCCC2C)c1 (centres undefined) | 4.73 |
| CC(C)NC(=O)[C@@H]1C[C@H](N)CN1C(=O)C1(c2ccc(Cl)cc2)CCC1 | 3.92 |
| Cc1[nH]nc(CCC(=O)NCC2CCCN(C3CCCC3)C2)c1C (centres undefined) | -7.7 |
| COCCCN1C(=O)CC[C@H]2CN(c3nc4ccccc4s3)CC[C@H]21 | -9.59 |
| Cc1cc(C)cc(N2CCN(Cc3cccnc3)CC2=O)c1 | 5.02 |

| SMILES | cytotoxicity at 10 µM [%] |
| --- | --- |
| Cc1ccccc1OC(C(=O)N1CCC2(CC1)CN(C)C(=O)O2)C(C)C (centres undefined) | -52.4 |
| OCC1(O)CCCN(Cc2noc(-c3ccccc3)n2)CC1 (centres undefined) | -2.72 |
| Cc1ccnc(C(Nc2nccc(-c3ccc(C)nc3C)n2)C2CC2)c1 (centres undefined) | -1.89 |
| CC(=O)Nc1cccc(C(=O)N2CCc3c(nc(N(C)C)[nH]c3=O)C2)c1 | 5.9 |
| CSc1ccc(-n2ccnc2-c2cc3n(n2)CCNC3)cc1 | -9.94 |
| Cc1cc(C)nc(CN2CCOC(c3ccc(Cl)cc3)C2)n1 (centres undefined) | -2.43 |
| COCCN1CCCC(O)(CN2CCN(c3cnccn3)CC2)C1=O (centres undefined) | 4.04 |
| CCCC1C=CCN1C(=O)c1cc(COc2ccc3c(c2)OCO3)[nH]n1 (centres undefined) | 1.99 |
| Cc1nn(C)cc1-c1ccnc(N2CCCN(CC(C)C)CC2)n1 | 4.26 |
| COc1ccc(SC(C)C(=O)N2CCC(C(N)=O)CC2)cc1 (centres undefined) | 2.28 |
| CCCC1(NC(=O)C(c2ccccc2C)N(C)C)CC1 (centres undefined) | -40.4 |
| Cc1ccc2nc(CNCCCN3CCCC3)cc(O)c2c1 | -49.6 |
| O=C(Nc1cc(F)ccc1OCC1CCCO1)N1CCSCC1 (centres undefined) | -1.79 |
| c1ccc(-c2nc(CNC3CCc4ncnn4C3)no2)cc1 (centres undefined) | -4.16 |
| Cc1nccn1C1CCCN(C(=O)c2ccc(-n3cccn3)nc2)C1 (centres undefined) | -9.18 |
| Cc1cc(C)cc(CNC(c2ccccc2)c2nccn2C)c1 (centres undefined) | -13 |
| Cc1ncc2c(n1)CN(Cc1nc(Cc3ccccc3)no1)CC2 | -12.4 |
| CN(C(=O)Nc1ccncc1)C1CCN(c2ccccc2)C1=O (centres undefined) | -10.1 |
| Cc1cc(C)n(C2CCCN(C(=O)CCNc3ncccn3)C2)n1 (centres undefined) | -2.53 |
| CN(C)CC1CN(CCOc2cccc(C#N)c2)CCO1 (centres undefined) | -9.63 |
| Cc1cn2c(n1)CCC(NC(=O)CCn1ccnn1)C2 (centres undefined) | -2.53 |
| CCC(=O)N1CCN(C(=O)CCn2cccn2)CC1 | -2.6 |

| SMILES | cytotoxicity at 10 µM [%] |
| --- | --- |
| O=C(NCCNc1ncccn1)C1CCN(C(=O)C2CC2)CC1 | -3.02 |
| Cc1nc(C)n(C2CCCN(C(=O)c3cnc[nH]3)C2)n1 (centres undefined) | -5.04 |
| O=C(c1ccc(F)cc1Cl)N1CCC(Nc2cccnn2)CC1 | -8.08 |
| Cc1nc(C2CCCN(C(=O)C(C)(C)n3cc(Cl)cn3)C2)no1 (centres undefined) | -2.09 |
| c1csc(-c2noc(C3CCCNC3)n2)c1 (centres undefined) | -2.5 |
| Cc1cc(C[C@@H]2CCC[C@H]2NCc2ccc(C(F)(F)F)cc2)on1 | -10.1 |
| Cc1ccc(CN(CCCn2ccnc2)Cc2c[nH]cn2)s1 | -4.99 |
| COc1ccc(CN2CCO[C@H]3[C@H](Oc4ccccn4)CC[C@@H]32)cc1 | 21.5 |
| O=C(C[C@@H]1COC[C@H]2CN(Cc3ccccc3)C[C@@H]12)N1CCCC1 | 2.03 |
| O[C@H]1CCN(Cc2ccoc2)[C@H]1Cc1cccnc1 | 2.36 |
| Cc1nnc(N2CCCC3(CN(Cc4cnn(C)c4)CCO3)C2)o1 (centres undefined) | 4.12 |
| CCOCC1CN(CCN(C)C)Cc2cnn(CC3CCCC3)c21 (centres undefined) | 5.77 |
| COCCn1c2c(ccc1=O)CC(NCc1cccnc1OC)CC2 (centres undefined) | -106 |
| c1cncc(-c2nnn3c2COCC(CNCC2CCOCC2)C3)c1 (centres undefined) | -75.4 |
| CCN1CCC2(C=C(C(=O)N(C)C)c3ccccc32)CC1 | -101 |
| Cc1noc(C)c1CN1C[C@@H]2COC[C@@H](CC(=O)N3CCCCO3)[C@@H]2C1 | -72.4 |
| CNC(=O)c1cnc(C=Cc2cc(OC)c3c(c2)OCCO3)s1 | 12.9 |
| CN1C[C@@H]2C[C@H](C(=O)Nc3cccnc3)[C@H](C1)O2 | -71.1 |
| CN1[C@@H]2CC[C@H]1CN(C(=O)c1ccc(-c3ccccc3)[nH]1)CC2 | -0.372 |
| CCC=C(C)C(=O)NCCc1csc(N2CCCC2)n1 | 18.7 |
| Cc1cc(C(=O)N2C[C@@H]3C(CN(C)CCc4ccccn4)[C@@H]3C2)c(C)o1 (some centres undefined) | -50.1 |
